Laboratory results published in ChEMBL document CHEMBL1152968, “Phenylethanoid and lignan glycosides from polar extracts of Lantana, a genus of verbenaceous plants widely used in traditional herbal therapies” (J Nat Prod, 2009).
Active and inactive are the calls of the source.

Columns and labels:
Format in all cases: functional, cell-based
HL-60 = assay: Cytotoxicity against human HL60 cells at 10 uM after 48 hrs by fluorescent microplate assay
Method in brief: (§1)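 Cells were seeded in 96-well plates in RPMI 1640 with 10% fetal calf serum and 10 units/mL penicillin-streptomycin. They were then cultured 24 h at 37 °C in humidified 5% CO2 before treatment. Compounds were added dissolved in DMSO, and the read-out was cell viability.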

K562 = assay: Cytotoxicity against human K562 cells at 10 uM after 48 hrs by fluorescent microplate assay; method in brief: as §1
U-937 = assay: Cytotoxicity against human U937 cells at 10 uM after 48 hrs by fluorescent microplate assay; method in brief: as §1
CCRF-CEM = assay: Cytotoxicity against human CEM cells at 10 uM after 48 hrs by fluorescent microplate assay; method in brief: as §1
KG-1 = assay: Cytotoxicity against human KG1 cells at 10 uM after 48 hrs by fluorescent microplate assay; method in brief: as §1
Jurkat = assay: Cytotoxicity against human Jurkat cells at 10 uM after 48 hrs by fluorescent microplate assay; method in brief: as §1
U-266 = assay: Cytotoxicity against human U266 cells at 10 uM after 48 hrs by fluorescent microplate assay; method in brief: as §1
NCI-H929 = assay: Cytotoxicity against human NCI-H929 cells at 10 uM after 48 hrs by fluorescent microplate assay; method in brief: as §1

Measured: Activity

O=C(/C=C/c1ccc(O)c(O)c1)O[C@H]1[C@H](O[C@@H]2OC[C@](O)(CO)[C@H]2O)[C@@H](O)[C@H](OCCc2ccc(O)c(O)c2)O[C@@H]1CO[C@@H]1OC[C@H](O[C@@H]2OC[C@](O)(CO)[C@H]2O)[C@H](O)[C@H]1O
inactive: all assays above

COc1cc([C@H]2Oc3c(OC)cc([C@H](O)[C@H](O)CO[C@@H]4O[C@H](CO)[C@@H](O)[C@H](O)[C@H]4O)cc3[C@@H]2CO)ccc1O
inactive: all assays above
